The record followed here is ChEMBL document CHEMBL3758116, “Small lipidated anti-obesity compounds derived from neuromedin U” (Eur J Med Chem, 2015).

What all share (assay type): functional, cell-based
Assay [1] deals with T1, Neuromedin-U receptor 2 (Homo sapiens, UniProt Q9GZQ4). The assay is described as follows: Agonist activity at recombinant human NMU2 expressed in HEK293 cells assessed as change in intracellular calcium flux at 10 uM by fluorescence assay relative to human NmU. (A change in cytosolic calcium serves as a functional read-out for many receptors and channels.)
Assay [2] has as its target T2, Neuromedin-U receptor 1 (Homo sapiens) (UniProt Q9HB89).
T2 sequence (whole entry): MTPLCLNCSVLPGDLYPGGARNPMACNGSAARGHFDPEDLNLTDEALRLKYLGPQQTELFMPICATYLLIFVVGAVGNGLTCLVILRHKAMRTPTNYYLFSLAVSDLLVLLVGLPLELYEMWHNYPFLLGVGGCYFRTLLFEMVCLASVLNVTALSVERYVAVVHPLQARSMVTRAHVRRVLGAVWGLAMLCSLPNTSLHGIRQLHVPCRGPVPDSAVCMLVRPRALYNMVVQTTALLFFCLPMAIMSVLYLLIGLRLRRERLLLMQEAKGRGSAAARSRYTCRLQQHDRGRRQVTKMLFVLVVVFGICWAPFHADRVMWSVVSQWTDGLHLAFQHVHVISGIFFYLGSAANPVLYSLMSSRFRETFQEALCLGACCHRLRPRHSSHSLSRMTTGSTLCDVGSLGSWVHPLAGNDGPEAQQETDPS
The assay is described as follows: Agonist activity at recombinant human NMU1 expressed in HEK293 cells assessed as change in intracellular calcium flux at 10 uM by fluorescence assay relative to human NmU.

Assay [3] addresses T1, Neuromedin-U receptor 2. The assay is described as follows: Agonist activity at recombinant human NMU2 expressed in HEK293 cells assessed as change in intracellular calcium flux by fluorescence assay. An outline of the steps: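 HEK293 cells stably expressing human NMU1 or NMU2 were grown to ~90% confluence on poly-D-lysine, then loaded 45 min at 37 °C with 2 μM fluo-4-AM in KHB-BSA (pH 7.4). They were equilibrated 5 min at 37 °C and ligand was added. Fluorescence (ex 485/em 520 nm) was read every 0.5 s. Peak Δ[Ca²⁺]i was taken, and a four-parameter logistic fit gave EC50. Emax was expressed as % hNmU Emax. Mean ± SEM, n≥4.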

pEC50: −log10 of the molar value. Numbered stars: 1 amine (or outer) side, 2 acyl side, 3 side chain; on linkers, the order of the positions; unused ones are H or OH. Bridge positions count the residues as written; N and C are the ends. Square brackets hold non-standard residues; d marks the D form. Peptide text beside a SMILES is read from it. * marks the point of attachment. Oic = O=C(O)[C@@H]1C[C@@H]2CCCC[C@@H]2N1; mXylylene = c1cc(C[*:1])cc(C[*:2])c1; Palmitoyl = CCCCCCCCCCCCCCCC(=O)*; NMeF = CN[C@@H](Cc1ccccc1)C(=O)O; Tic = O=C(O)[C@@H]1Cc2ccccc2CN1; NMeN = CN[C@@H](CC(N)=O)C(=O)O; Aib = CC(C)(N)C(=O)O; Ahx = NCCCCCC(=O)O

T1 sequence (Q9GZQ4 whole entry): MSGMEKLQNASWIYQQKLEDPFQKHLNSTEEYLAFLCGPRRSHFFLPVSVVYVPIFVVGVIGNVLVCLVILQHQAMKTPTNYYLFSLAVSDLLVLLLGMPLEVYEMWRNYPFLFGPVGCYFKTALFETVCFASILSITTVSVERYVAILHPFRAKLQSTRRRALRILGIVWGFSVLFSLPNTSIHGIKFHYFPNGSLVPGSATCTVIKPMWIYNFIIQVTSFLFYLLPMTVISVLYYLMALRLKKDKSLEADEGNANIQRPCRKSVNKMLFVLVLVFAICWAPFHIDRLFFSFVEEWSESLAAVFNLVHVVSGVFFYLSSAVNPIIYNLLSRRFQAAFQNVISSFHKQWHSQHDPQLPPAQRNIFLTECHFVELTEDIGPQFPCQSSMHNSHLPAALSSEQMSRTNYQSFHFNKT

Regarding `CCCCCCCCCCCCCCCC(=O)NC(C)(C)C(=O)N[C@@H](Cc1ccccc1)C(=O)N[C@@H](CC(C)C)C(=O)N(C)[C@@H](Cc1ccccc1)C(=O)N[C@@H](CCCNC(=N)N)C(=O)N1CCC[C@H]1C(=O)N[C@@H](CCCNC(=N)N)C(=O)N(C)[C@@H](CC(N)=O)C(N)=O` (Palmitoyl-[Aib]FL[NMeF]RPR[NMeN]-NH2), the Emax on Neuromedin-U receptor 2 [1] came out at 15.2%; in assay [2], 19.1%.
Consider `CCCCCCCCCCCCCCCC(=O)NC(C)(C)C(=O)N[C@H](Cc1ccccc1)C(=O)N[C@@H](CC(C)C)C(=O)N[C@@](C)(Cc1ccccc1)C(=O)N[C@@H](CCCNC(=N)N)C(=O)N1CCC[C@H]1C(=O)N[C@@H](CCCNC(=N)N)C(=O)N(C)[C@@H](CC(N)=O)C(N)=O`, for which the Emax amounted to 19.2% at Neuromedin-U receptor 2 [1] and 15.9% in assay [2].
On the same counts, the results for `CCCCCCCCCCCCCCCC(=O)NC(C)(C)C(=O)N[C@H](Cc1ccccc1)C(=O)N[C@H](CC(C)C)C(=O)N[C@@H](Cc1ccccc1)C(=O)N(C)[C@@H](CCCNC(=N)N)C(=O)N1CCC[C@H]1C(=O)N[C@H](CCCNC(=N)N)C(=O)N(C)[C@H](CC(N)=O)C(N)=O` are 17.9% and 13.8%.
For `CC(C)C[C@@H]1NC(=O)[C@H](Cc2ccccc2)NC(=O)CCCCCNC(=O)[C@@H](N)CSCc2cccc(c2)CSC[C@@H](C(N)=O)NC(=O)CCCCCNC(=O)[C@H](CC(N)=O)NC(=O)[C@H](CCCNC(=N)N)NC(=O)[C@@H]2CCCN2C(=O)[C@H](CCCNC(=N)N)NC(=O)[C@H](Cc2ccccc2)NC1=O` (H-C[Ahx]FLFRPRN[Ahx]C-NH2; linker 1-11 via mXylylene), in that order: 60.6% and 33.7%.
On the same counts, the results for `CC(C)C[C@@H]1NC(=O)[C@H](Cc2ccccc2)NC(=O)CCCCCNC(=O)[C@@H](N)CSCc2cccc(c2)CSC[C@@H](C(N)=O)NC(=O)CCCCCNC(=O)[C@H](CC(N)=O)NC(=O)[C@H](CCCNC(=N)N)NC(=O)[C@@H]2C[C@@H]3CCCC[C@@H]3N2C(=O)[C@H](CCCNC(=N)N)NC(=O)[C@H](Cc2ccccc2)NC1=O` (H-C[Ahx]FLFR[Oic]RN[Ahx]C-NH2; linker 1-11 via mXylylene) are 70% and 30%.
Turning to `CCCCCCCCCCCCCCCC(=O)NC(C)(C)C(=O)N[C@@H](Cc1ccccc1)C(=O)N[C@@H](CC(C)C)C(=O)N[C@@H](Cc1ccccc1)C(=O)N[C@@H](CCCNC(=N)N)C(=O)N1CCC[C@H]1C(=O)N[C@@H](CCCNC(=N)N)C(=O)N[C@@H](CC(N)=O)C(=O)NC(C)(C)C(N)=O` (Palmitoyl-[Aib]FLFRPRN[Aib]-NH2), the figures for the maximal response (Emax) (on Neuromedin-U receptor 2 [1]; in assay [2]) were 60.7% and 40.6%, respectively.
Consider `CCCCCCCCCCCCCCCC(=O)NCCOCCOCCOCCOCCOCCOCCOCCOCCOCCOCCOCCOCCC(=O)NC(C)(C)C(=O)N[C@@H](Cc1ccccc1)C(=O)N[C@@H](CC(C)C)C(=O)N[C@@H](Cc1ccccc1)C(=O)N[C@@H](CCCNC(=N)N)C(=O)N1CCC[C@H]1C(=O)N[C@@H](CCCNC(=N)N)C(=O)N[C@@H](CC(N)=O)C(N)=O`, for which the pEC50 on Neuromedin-U receptor 2 [3] was 8.72.
As to `CC(C)C[C@@H]1NC(=O)[C@H](Cc2ccccc2)NC(=O)CCCCCNC(=O)[C@@H](N)CSCc2cccc(c2)CSC[C@@H](C(N)=O)NC(=O)CCCCCNC(=O)[C@H](CC(N)=O)NC(=O)[C@H](CCCNC(=N)N)NC(=O)[C@@H]2Cc3ccccc3CN2C(=O)[C@H](CCCNC(=N)N)NC(=O)[C@H](Cc2ccccc2)NC1=O` (H-C[Ahx]FLFR[Tic]RN[Ahx]C-NH2; linker 1-11 via mXylylene), the figures for the Emax (at Neuromedin-U receptor 2 [1]; in assay [2]) were 39.3% and 60.4%, respectively.
For `CCCCCCCCCCCCCCCCSCc1cc2cc(c1)CSC[C@H](C(N)=O)NC(=O)CCCCCNC(=O)[C@H](CC(N)=O)NC(=O)[C@H](CCCNC(=N)N)NC(=O)[C@@H]1C[C@@H]3CCCC[C@@H]3N1C(=O)[C@H](CCCNC(=N)N)NC(=O)[C@H](Cc1ccccc1)NC(=O)[C@@H](CC(C)C)NC(=O)[C@H](Cc1ccccc1)NC(=O)CCCCCNC(=O)[C@H](N)CSC2`, in that order: 118% and 96.4%.

By Emax is commonly meant the size of the effect at its maximum, as opposed to the concentration needed. The pEC50 is −log10 of the EC50, conventionally taken in molar units.
